# In ChEMBL document CHEMBL1129495, “Highly selective bradykinin agonists and antagonists with replacement of proline residues by N-methyl-D- and L-phenylalanine” (J Med Chem, 1996):
# Square brackets hold non-standard residues; d marks the D form. Peptide text beside a SMILES is read from it.
# Key:
# [1] = Inhibitory activity against high affinity binding site of Bradykinin receptor in guinea pig ileum was reported.; type: tissue-based; settings: Cavia porcellus
# Method in brief: (§1)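 Fresh rat myometrial or guinea pig ileum membranes (0.3–0.5 mg protein) incubated 30 min at 4 °C with 0.05 nM [3H]BK and increasing peptide concentrations. Buffer: 25 mM TES pH 6.8, 1 µM captopril, 1 mM DTE, bacitracin, BSA. Samples filtered on PEI-treated GF/C and counted. High- and low-affinity IC50s from Tobler–Engel analysis; duplicates.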
# [2] = Inhibitory activity against low affinity binding site of Bradykinin receptor in guinea pig ileum; type: tissue-based; settings: Cavia porcellus; method in brief: as §1
# [3] = Inhibitory activity against high affinity binding site of Bradykinin receptor in rat uterus membrane was reported.; type: cell membranes; method in brief: as §1
# [4] = Inhibitory activity against low affinity binding site of Bradykinin receptor in rat uterus membrane was reported.; type: cell membranes; method in brief: as §1
# Cavia porcellus [5] = organism: Cavia porcellus; assay: (§2) Antagonistic activity was evaluated in Guinea pig ileum assay.; type: functional; parameters: scale not given: the % may be the effect or the level left
# Method in brief: (§3)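 Guinea pig terminal ileum in Tyrode at 37 °C under 0.5 g tension, isotonic recording. Analog added 5 min before a cumulative BK dose–response curve (maximum at 0.3 µM BK). pA2 is the negative log of the antagonist concentration that reduces the effect of a double BK dose to that of a single dose. Means of 3–7 determinations.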
# Cavia porcellus [6] = organism: Cavia porcellus; assay: Antagonistic activity was evaluated in Guinea pig lung strip assay.; type: functional; parameters: scale not given: the % may be the effect or the level left
# Method in brief: (§4)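 Lower-lobe lung strips (2–3 mm) from guinea pigs (400–600 g) in Krebs–Henseleit at 37 °C under 1 g load, with isometric tension recorded. After 1 h equilibration, peptide was given 5 min before an ED50 dose of BK. Cumulative BK curves covered 0.01–10 µM. pA2 by the van Rossum method.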
# Cavia porcellus [7] = organism: Cavia porcellus; assay: Antagonistic activity expressed as pA2 in Guinea pig lung strip assay.; type: functional; settings: read-out: pA2 (converted); method in brief: as §4
# Rattus norvegicus [8] = organism: Rattus norvegicus; assay: Agonistic activity was evaluated in Estrus Rat Uterus Assay; type: functional
# Method in brief: (§5)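 Uteri from female Wistar rats (180–200 g) given diethylstilbestrol 100 µg/kg sc 16 h before use. Distal horns held in de Jalon solution at 28 °C under 0.5 g resting tension, with isotonic contractions recorded. BK was dosed every 4 min and left in the bath 45 s. Agonist activity by Schild 4-point method, expressed as percent of BK activity.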
# [9] = Inhibitory activity against low binding affinity binding site of Bradykinin receptor in guinea pig ileum was reported.; type: tissue-based, Cavia porcellus; method in brief: as §1
# [10] = Inhibitory activity against high binding affinity binding site of Bradykinin receptor in rat uterus membrane was reported.; type: cell membranes; method in brief: as §1
# [11] = Inhibitory activity against low binding affinity binding site of Bradykinin receptor in rat uterus membrane was reported.; type: cell membranes; method in brief: as §1
# Cavia porcellus [12] = organism: Cavia porcellus; assay: as §2; type: functional, organism-based; settings: read-out: pA2 (converted); method in brief: as §3
# Cavia porcellus [13] = organism: Cavia porcellus; assay: Agonistic activity against selectivity for smooth muscle contraction in guinea pig ileum.; type: functional, Muscle tissue
# Method in brief: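 Isolated terminal ileum (1.5 cm) from guinea pigs fasted 16 h, in Tyrode at 37 °C. Isotonic contractions recorded under 0.5 g resting tension. Agonist activity measured by Schild 4-point method against BK doses of 1 and 2 nM, expressed as percent of BK activity.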
# Rattus norvegicus [14] = organism: Rattus norvegicus; assay: Agonistic activity against selectivity for smooth muscle contraction in rat uterus.; type: functional, Muscle tissue; method in brief: as §5
# [15] = Selectivity for rat uterus is expressed as the ratio RUT/GPI; type: functional
# Method in brief: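 Ratio of agonist activity (percent of BK) in estrus rat uterus to that in guinea pig ileum, both from isotonic contraction assays using the Schild 4-point method.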
# Rattus norvegicus [16] = organism: Rattus norvegicus; assay: Compound was tested for agonist activity for contraction of rat uterus, the negative logarithm of ED50 (pD2) was estimated.
# Cavia porcellus [17] = organism: Cavia porcellus; assay: Compound was tested for agonist activity for contraction of guinea pig ileum; the negative logarithm of ED50 (pD2) was estimated.
Compound,IC50 [1] [nM],IC50 [2] [nM],IC50 [3] [nM],IC50 [4] [nM],IC50 [9] [nM],IC50 [10] [nM],IC50 [11] [nM],Activity (Cavia porcellus [5]) [%],Activity (Cavia porcellus [6]) [%],Kb (Cavia porcellus [7]) [nM],Activity (Rattus norvegicus [8]) [%],Kb (Cavia porcellus [12]) [nM],Activity (Cavia porcellus [13]) [%],Activity (Rattus norvegicus [14]) [%],Ratio [15],pD2 (Rattus norvegicus [16]),pD2 (Cavia porcellus [17])
CN(C(=O)[C@@H](N)CCCN=C(N)N)[C@@H](Cc1ccccc1)C(=O)N1CCC[C@H]1C(=O)NCC(=O)N[C@@H](Cc1ccccc1)C(=O)N[C@@H](CO)C(=O)N1CCC[C@H]1C(=O)N[C@@H](Cc1ccccc1)C(=O)N[C@@H](CCCN=C(N)N)C(=O)O,1,25,3.5,232,,,,4,1.4,2570,35,,,,,,
H-RPPGFSPFR-OH [BRADYKININ],0.01,1.75,0.01,1,,,,100,100,,100,,100,100,1,7.9,7.4
CN(C(=O)[C@H](CO)NC(=O)[C@H](Cc1cccs1)NC(=O)CNC(=O)[C@@H]1CC(O)CN1C(=O)[C@@H]1CCCN1C(=O)[C@@H](N)CCCN=C(N)N)[C@H](Cc1ccccc1)C(=O)N[C@@H](Cc1ccccc1)C(=O)N[C@@H](CCCN=C(N)N)C(=O)O (stereo partly specified),,,,,29,0.49,65,0.02,0.04,,89,,,,4000,,

# Further lines, with some results ahead:
IC50 [1] [nM],IC50 [2] [nM],IC50 [3] [nM],IC50 [4] [nM],IC50 [9] [nM],IC50 [10] [nM],IC50 [11] [nM],Compound,Activity (Cavia porcellus [5]) [%],Activity (Cavia porcellus [6]) [%],Kb (Cavia porcellus [7]) [nM],Activity (Rattus norvegicus [8]) [%],Kb (Cavia porcellus [12]) [nM],Activity (Cavia porcellus [13]) [%],Activity (Rattus norvegicus [14]) [%],Ratio [15],pD2 (Rattus norvegicus [16]),pD2 (Cavia porcellus [17])
,,,,14,6.6,3.5,NC(N)=NCCC[C@H](NC(=O)[C@H](Cc1ccccc1)NC(=O)[C@@H](Cc1ccccc1)NC(=O)[C@H](CO)NC(=O)[C@H](Cc1ccccc1)NC(=O)CNC(=O)[C@@H]1CCCN1C(=O)[C@@H]1CCCN1C(=O)[C@@H](N)CCCN=C(N)N)C(=O)O (H-RPPGFS[dF]FR-OH),,0.9,,1.7,2750,,,,,
1,132,0.11,4.8,,,,CN(C(=O)[C@H](CO)NC(=O)[C@H](Cc1ccccc1)NC(=O)CNC(=O)[C@@H]1CCCN1C(=O)[C@@H]1CCCN1C(=O)[C@@H](N)CCCN=C(N)N)[C@H](Cc1ccccc1)C(=O)N[C@@H](Cc1ccccc1)C(=O)N[C@@H](CCCN=C(N)N)C(=O)O,0.04,1.4,,136,,,,300,,
